# Biological target: Probable G-protein coupled receptor 34 (Mus musculus, UniProt Q9R1K6)
# Test: Agonist activity at mouse GPR34 expressed in HEK293 cells co-transfected with AP-TGFalpha/chimeric Galphaq/i1 assessed as induction of ectodomain shedding of membrane bound AP-TGFalpha after 1 hr
# How it was run: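 HEK293A cells transiently co-transfected with AP-TGFα, chimeric Gαq/i1 and GPR34 (human for line 1, mouse for line 3) or empty vector (mock). After 24 h, cells were suspended in HBSS with 5 mM HEPES pH 7.4 and preincubated 30 min with 10 μM (final) Ki16425. Compounds in HBSS with 0.01% fatty acid-free BSA were added for 1 h at 37 °C. AP activity in medium and on cells was read as OD405 with p-NPP after 1 h at room temperature.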
# Chain of Probable G-protein coupled receptor 34 (Q9R1K6 whole entry, the tested form may be a part): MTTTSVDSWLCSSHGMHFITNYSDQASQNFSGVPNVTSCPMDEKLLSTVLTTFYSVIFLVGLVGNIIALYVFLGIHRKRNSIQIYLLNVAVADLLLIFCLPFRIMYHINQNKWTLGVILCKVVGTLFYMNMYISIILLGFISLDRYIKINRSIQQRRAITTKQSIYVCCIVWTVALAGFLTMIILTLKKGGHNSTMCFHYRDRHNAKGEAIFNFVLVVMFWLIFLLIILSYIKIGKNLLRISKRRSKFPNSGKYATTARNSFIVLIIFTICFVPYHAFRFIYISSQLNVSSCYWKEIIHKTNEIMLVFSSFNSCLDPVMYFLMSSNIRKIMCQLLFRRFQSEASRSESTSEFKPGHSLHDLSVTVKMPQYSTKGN
row,Compound,EC50
1,CC(C)(C)c1ccccc1Oc1cccc(COc2ccccc2CCC(=O)OCCCOP(=O)(O)OC[C@H](N)C(=O)O)c1,> 3.16 µM
2,N[C@@H](COP(=O)(O)OCCCOC(=O)CCc1ccccc1OCc1cccc(OCc2ccccc2)c1)C(=O)O,> 3.16 µM
3,N[C@@H](COP(=O)(O)OCCCOC(=O)CCc1ccccc1OCc1cccc(-c2ccccc2)c1)C(=O)O,> 3.16 µM

# Results, then the compound that gave them:
row,EC50,Compound
1,> 3.16 µM,CCCCCCCC/C=C\CCCCCCCC(=O)OCCCOP(=O)(O)OC[C@H](N)C(=O)O
2,> 3.16 µM,CCCCCCOc1cccc(COc2ccccc2CCC(=O)OCCCOP(=O)(O)OC[C@H](N)C(=O)O)c1
3,> 3.16 µM,CCCCCCOCC#CCOc1ccccc1CCC(=O)OCCCOP(=O)(O)OC[C@H](N)C(=O)O

# — BindingDB's records for doi:10.1021/acs.jmedchem.7b00693 (The University of Tokyo, 2017)
